High-throughput results deposited in PubChem BioAssay by several laboratories.
Exocytosis inh = lytic granule exocytosis inhibition. inhibition, % at 10 µM. hit rate 0.66% among 360,000. AID 651702. TALL-104 LAMP-1 surface exposure, flow cytometry; cells stimulated with thapsigargin and PMA;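 active = inhibition above about 55%, limit read from the data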
UPR CHOP act = activators of apoptotic arm of unfolded protein response (CHOP); CHO-CHOP luciferase reporter, UPR activation, luminescence; percent of tunicamycin response over DMSO baseline; hit rate 0.34% among 330,000; activation, % at 10 µM; AID 449763;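 active = at 10 µM dose, activation of 40% or more, normalized to positive control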
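measured by = luciferase luminescence | assay system = CHO-CHOP cells, stable luciferase reporter of PERK-eIF2a-CHOP signalling | amount = 500 reporter cells seeded per well | timing = 6 h compound exposure at 37 °C after overnight seeding | controls = positive tunicamycin 10 µg/mL, negative DMSO alone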
XBP1 UPR activ = activators of adaptive arm of unfolded protein response (XBP1). activation, % at 20 µM. CHO-XBP1 luciferase reporter, IRE1-XBP1 UPR activation, luminescence; percent of tunicamycin response, DMSO as zero. hit rate 0.33% among 330,000. AID 463104;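 active = versus positive control, 20 µM dose yields 30% or more activation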
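Test system: CHO-XBP1 luciferase reporter cells | Buffer or medium: Serum-containing F12 medium, 10% FBS | Schedule: 6 h compound exposure at 37 °C, 5% CO2 | Detection: Steady-Glo luciferase glow luminescence, 10 min after reagent addition | Read-out basis: Activation, % of tunicamycin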
Mdm2 MdmX PPI = inhibitors of human Mdm2/MdmX interaction. O15151+Q00987. SaOS-2 split-luciferase Mdm2/MdmX complementation, luminescence. inhibition, % at 8 µM. hit rate 3% among 330,000. AID 485346;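 active = inhibition of at least 50% at 8 µM in the primary screen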
Target sequence (O15151 whole entry, looked up): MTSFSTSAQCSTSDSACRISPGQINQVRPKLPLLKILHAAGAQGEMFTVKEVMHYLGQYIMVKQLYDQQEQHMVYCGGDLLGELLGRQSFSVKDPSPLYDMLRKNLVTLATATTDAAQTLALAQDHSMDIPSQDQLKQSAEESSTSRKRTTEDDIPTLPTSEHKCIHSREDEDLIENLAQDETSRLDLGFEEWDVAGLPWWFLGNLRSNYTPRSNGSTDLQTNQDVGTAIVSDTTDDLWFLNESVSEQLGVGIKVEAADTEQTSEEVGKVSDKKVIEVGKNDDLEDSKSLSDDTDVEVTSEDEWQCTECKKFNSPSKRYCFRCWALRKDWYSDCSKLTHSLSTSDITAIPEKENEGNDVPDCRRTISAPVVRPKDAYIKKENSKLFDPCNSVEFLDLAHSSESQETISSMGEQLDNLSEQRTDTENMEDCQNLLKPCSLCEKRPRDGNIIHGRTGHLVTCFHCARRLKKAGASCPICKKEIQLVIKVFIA
Target sequence (Q00987 whole entry, looked up): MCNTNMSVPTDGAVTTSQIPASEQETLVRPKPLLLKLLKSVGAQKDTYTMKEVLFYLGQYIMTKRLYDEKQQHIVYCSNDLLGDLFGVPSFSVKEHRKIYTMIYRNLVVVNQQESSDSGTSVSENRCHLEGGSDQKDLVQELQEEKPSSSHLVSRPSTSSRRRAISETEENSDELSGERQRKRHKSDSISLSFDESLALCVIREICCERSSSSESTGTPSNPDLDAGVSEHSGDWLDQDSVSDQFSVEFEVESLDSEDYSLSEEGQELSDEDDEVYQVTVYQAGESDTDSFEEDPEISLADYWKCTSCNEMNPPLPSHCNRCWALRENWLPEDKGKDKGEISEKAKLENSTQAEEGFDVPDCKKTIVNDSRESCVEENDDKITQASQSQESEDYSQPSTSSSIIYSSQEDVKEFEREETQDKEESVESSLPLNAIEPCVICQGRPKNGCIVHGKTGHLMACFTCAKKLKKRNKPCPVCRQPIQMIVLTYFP
ABHD5 PLIN5 PPI = inhibitors of human ABHD5-perilipin-5 interaction. Q00G26+Q8WTS1. Split G. princeps luciferase complementation, luminescence, 4 h. inhibition, % at 4 µM. hit rate 0.78% among 360,000;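 active = inhibition above the mean inhibition across every tested compound plus 3 SD, cut at about 22% in these data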
Mdm2 MdmX conf = confirmation of human Mdm2/MdmX interaction inhibitors. shares compounds with Mdm2 MdmX PPI. Mdm2-MdmX binding, luminescent assay. inhibition, % at 8 µM. hit rate 55% among 10,000; in the data active = inhibition above about 40%
FLuc counter = counter-screen for Mdm2/MdmX inhibitors: full-length luciferase | shares compounds with Mdm2 MdmX PPI | SaOS-2 full-length luciferase counterscreen, luminescence | inhibition, % at 8 µM | hit rate 77% among 6,200 | AID 504607;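 active = mean inhibition at 8 µM reaching about 37%, which flags the compound as non-specific, limit read from the data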;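 also: p53-null SaOS-2 cells with luciferase driven by a doxycycline-inducible promoter; compound on cells about two nights before reading with doxycycline added after day one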
Large screens that a line does not name were inactive (follow-up assays come after a bar, where shown). The list is not random: actives were taken first. Their share in the collection is about 4%.

S=C=Nc1cccc(C2(N3CCCCC3)CCCCC2)c1	Mdm2 MdmX PPI 69.3 | Mdm2 MdmX conf inactive
C=C(C=O)CC1CC(O)[C@]2(C)OC3CC4OC5C[C@]6(C)O[C@]7(C)CCC8OC9C[C@]%10(C)OC%11C(C)=CC(=O)OC%11CC%10OC9C[C@@H](C)C8OC7CC6O[C@]5(C)CC5OC5C4OC3CC2O1 (stereo not given in full)	Mdm2 MdmX PPI 98.9, ABHD5 PLIN5 PPI 22.1 | Mdm2 MdmX conf 100.0 | FLuc counter inactive
Cc1ccsc1C(=O)C1CCCN(Cc2cc3ccccc3o2)C1 (stereo not given)	none
C1=NCCc2c1[nH]c1ccccc21	Mdm2 MdmX PPI 52.4 | Mdm2 MdmX conf inactive
COC(=O)C1=C(c2c(C)noc2C)C[C@@H]2CC[C@H]1N2C(=O)N1CCC(O)CC1	none
O=C(NCc1ccc(C(=O)N2CCC3(CC2)OCCO3)cc1)c1ccc2c(c1)OCO2	none
O=[N+]([O-])c1ccccc1-c1cc(-c2ccccc2)cc(-c2ccccc2)[n+]1Cc1ccccc1Cl	Mdm2 MdmX PPI 88.1 (no result: Exocytosis inh, ABHD5 PLIN5 PPI) | Mdm2 MdmX conf 69.0 | FLuc counter inactive
Cc1cc(-c2ccccc2)cc(-c2ccccc2)[n+]1CCc1ccccc1	Mdm2 MdmX PPI 60.7 | Mdm2 MdmX conf inactive
COc1ccc(-c2nn(Cc3ccccc3)cc2C(=O)NC2CC2)cc1OC	none
CCOC(=O)c1[nH]c2ccc(OC)cc2c1C(SCC(=O)O)c1ccc(C(F)(F)F)cc1 (stereo not given)	none
COc1ccc(CN2Cc3cc(-c4ccc(OC)cc4)ccc3-n3nncc3C2)cc1	none (no result: UPR CHOP act, XBP1 UPR activ, Mdm2 MdmX PPI)
Cc1ccc(C)c(NP(=O)(Oc2ccccc2)Oc2ccccc2)c1	Mdm2 MdmX PPI 57.9 | Mdm2 MdmX conf 71.8 | FLuc counter 68.1
CN1C2CCC1C(C(=O)O)C(OC(=O)c1ccccc1)C2 (stereo not given)	none
O=c1[nH]c(=S)[nH]c(O)c1N=Nc1ccc(S(=O)(=O)N2CCc3ccccc32)cc1	Mdm2 MdmX PPI 58.3 | Mdm2 MdmX conf inactive
COC12C(COC(N)=O)C3=C(C(=O)C(C)=C(N)C3=O)N1CC1C2N1C (stereo not given)	Mdm2 MdmX PPI 74.4 | Mdm2 MdmX conf inactive
Clc1ccc(C[n+]2c(-c3ccccc3)cc(-c3ccccc3)cc2-c2ccccc2)cc1	Mdm2 MdmX PPI 89.9 | Mdm2 MdmX conf 83.8 | FLuc counter inactive
O=C1CN=C(c2ccc[nH]2)c2cc(Cl)ccc2N1	Mdm2 MdmX PPI 64.6 | Mdm2 MdmX conf 68.1 | FLuc counter 52.9
OC(c1ccccc1)(c1ccccc1)c1ccncc1	none
CC(C)(C)c1nc(N2CCN(C(=O)c3ccco3)CC2)c2nnn(Cc3ccccc3Cl)c2n1	Mdm2 MdmX PPI 57.4 | Mdm2 MdmX conf inactive
CN(Cc1cccc(-c2cccnc2)c1)C(=O)Oc1ccc([N+](=O)[O-])cc1	none (no result: UPR CHOP act, XBP1 UPR activ, Mdm2 MdmX PPI)
Fc1ccc(C[n+]2c(-c3ccccc3)cc(-c3ccccc3)cc2-c2ccccc2)cc1	Mdm2 MdmX PPI 88.5 (no result: Exocytosis inh, ABHD5 PLIN5 PPI) | Mdm2 MdmX conf 68.8 | FLuc counter 38.0
COc1cc2c(cc1OC)[C@@H]1C(=O)c3ccc4c(c3O[C@@H]1CO2)C[C@H](C(C)C)O4	Mdm2 MdmX PPI 57.8 | Mdm2 MdmX conf inactive | FLuc counter 63.5
Cc1nn(Cc2ccccc2Cl)c(Cl)c1C(=O)O	none
CC[C@@]1(O)C(=O)OCc2c1cc1n(c2=O)Cc2cc3c(NC(=O)CN)cccc3nc2-1	Mdm2 MdmX PPI 83.7 | Mdm2 MdmX conf 78.8 | FLuc counter 56.9
Cc1ccccc1C(=O)N1Cc2cnnn2-c2ccccc2C1C#N (stereo not given)	none (no result: UPR CHOP act, XBP1 UPR activ, Mdm2 MdmX PPI)
